The source of these data is ChEMBL document CHEMBL3351241, “Metabolic stability optimization and metabolite identification of 2,5-thiophene amide 17β-hydroxysteroid dehydrogenase type 2 inhibitors” (Eur J Med Chem, 2014).

The nature of series [1]: Half-life in human liver microsome S9 fraction at 1 uM up to 60 mins by LC-MS/MS analysis. Type of series: ADME, microsomes. A digest of the protocol: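 Sampled at 0, 5, 15 and 60 min and quenched with 2 volumes cold acetonitrile containing internal standard. Remaining parent quantified by LC-MS/MS to give t1/2.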
In general terms: Microsomes from liver hold many membrane-bound enzymes, among them those of drug oxidation.

For series [2], the target named is T1, 17-beta-hydroxysteroid dehydrogenase type 2 (Homo sapiens, UniProt P37059).
T1 sequence (P37059 whole entry): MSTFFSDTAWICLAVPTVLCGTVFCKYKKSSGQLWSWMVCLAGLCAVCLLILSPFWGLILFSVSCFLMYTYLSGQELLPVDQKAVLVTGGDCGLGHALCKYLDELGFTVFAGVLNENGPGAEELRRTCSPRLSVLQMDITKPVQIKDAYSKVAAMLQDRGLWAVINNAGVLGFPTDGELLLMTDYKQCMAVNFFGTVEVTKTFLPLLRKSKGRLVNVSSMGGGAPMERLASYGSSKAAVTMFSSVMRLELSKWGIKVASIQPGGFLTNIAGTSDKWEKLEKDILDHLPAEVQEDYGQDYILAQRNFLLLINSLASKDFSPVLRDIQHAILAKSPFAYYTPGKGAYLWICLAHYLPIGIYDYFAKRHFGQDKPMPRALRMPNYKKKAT
Put plainly: Displacement of [3H]E2 from human placental microsomal 17beta-HSD2 after 20 mins by cell-free assay. Summed up:
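Microsomal 17β-HSD2 from human placenta, 150,000 g pellet. Started with unlabeled plus [3H]-E2 (final 500 nM), stopped after 20 min with HgCl2, ether-extracted. E1/E2 resolved by radio-HPLC, giving % conversion. Inhibition read at 1 µM.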
For orientation: Loss of bound radioactivity is the signal in a displacement assay; it reports binding, not function.

The target in series [3] is T2, 17-beta-hydroxysteroid dehydrogenase type 1 (Homo sapiens, UniProt P14061).
T2 sequence (P14061 whole entry): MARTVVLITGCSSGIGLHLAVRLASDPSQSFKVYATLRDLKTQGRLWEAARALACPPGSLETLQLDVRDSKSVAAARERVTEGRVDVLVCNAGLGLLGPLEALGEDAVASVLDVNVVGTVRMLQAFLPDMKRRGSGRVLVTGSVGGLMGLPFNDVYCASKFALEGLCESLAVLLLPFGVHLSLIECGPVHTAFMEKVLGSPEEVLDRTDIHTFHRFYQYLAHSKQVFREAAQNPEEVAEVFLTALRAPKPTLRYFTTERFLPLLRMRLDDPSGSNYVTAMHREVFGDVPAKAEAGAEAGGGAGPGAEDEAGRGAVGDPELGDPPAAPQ
Description: Displacement of [3H]E1 from human placental cytosolic17beta-HSD1 after 10 mins by cell-free assay. Summed up: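 Cytosolic 17β-HSD1 from human placenta, ammonium sulfate precipitated. Enzyme incubated with NADH 500 µM, test compound and unlabeled plus [3H]-E1 (final 500 nM) for 10 min at 37 °C. Reaction stopped with HgCl2 and extracted with ether. E1/E2 separated by C18 RP HPLC (acetonitrile/water 45:55) with radioflow detection. Activity taken as % conversion. Percent inhibition read at 1 µM.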

Series [4] concerns the target T3, Estrogen receptor (Homo sapiens) (UniProt P03372).
T3 sequence (whole entry): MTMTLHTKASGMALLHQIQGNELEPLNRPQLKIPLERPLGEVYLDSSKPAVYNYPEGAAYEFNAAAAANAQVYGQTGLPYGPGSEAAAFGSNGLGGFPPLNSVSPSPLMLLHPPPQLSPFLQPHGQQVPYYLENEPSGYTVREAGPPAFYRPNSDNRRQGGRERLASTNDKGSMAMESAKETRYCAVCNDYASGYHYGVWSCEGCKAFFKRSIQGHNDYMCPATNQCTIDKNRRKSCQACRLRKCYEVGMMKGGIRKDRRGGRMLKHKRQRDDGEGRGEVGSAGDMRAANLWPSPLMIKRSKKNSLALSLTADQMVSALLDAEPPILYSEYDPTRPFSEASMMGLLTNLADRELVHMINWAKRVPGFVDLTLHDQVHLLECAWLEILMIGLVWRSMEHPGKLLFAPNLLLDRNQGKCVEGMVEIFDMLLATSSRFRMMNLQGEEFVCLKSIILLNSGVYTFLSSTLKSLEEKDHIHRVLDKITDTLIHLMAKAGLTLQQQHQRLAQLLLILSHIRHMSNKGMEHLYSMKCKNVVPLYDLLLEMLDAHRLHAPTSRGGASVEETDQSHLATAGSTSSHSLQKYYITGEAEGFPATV
Put plainly: Displacement of [3H]E2 from human recombinant ERalpha at 3 nM after 16 to 20 hrs by cell-free assay. Summed up: (§1)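 Recombinant human ERα (1 nM, [3H]-E2 3 nM) or ERβ (4 nM, [3H]-E2 10 nM) incubated with test compound, 5% DMSO final, for 16–20 h at 4 °C. Nonspecific binding set with 100-fold unlabeled E2. Complexes bound to hydroxyapatite, washed three times, counted by liquid scintillation. Compounds tested at 1000-fold the [3H]-E2 level (3 µM ERα, 10 µM ERβ). Below 50% displacement classed RBA <0.1%.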

In series [5] the target is Estrogen receptor beta (Homo sapiens) (UniProt Q92731). Description: Displacement of [3H]E2 from human recombinant ERbeta at 10 nM after 16 to 20 hrs by cell-free assay. A digest of the protocol:
as §1

For another series, the species on record is Homo sapiens. Description: Selectivity factor, ratio of IC50 for human placental cytosolic17beta-HSD1 to IC50 for human placental microsomal 17beta-HSD2.
The nature of series [6]: Drug metabolism in human liver microsome S9 fraction assessed as acid metabolite formation by LC-MS/MS analysis. In kind it is ADME. The following applies: microsomes.
Series [7] is described as follows: Drug metabolism in human liver microsome S9 fraction assessed as di-hydroxylation metabolite formation by LC-MS/MS analysis. To be noted: microsomes. Type of series: ADME.
Series [8] in a line: Drug metabolism in human liver microsome S9 fraction assessed as didemethylation metabolite formation by LC-MS/MS analysis. In kind it is ADME. To be noted: microsomes.
Series [9] can be described thus: Half-life in human liver microsome S9 fraction at 3 uM up to 45 mins by LC-MS/MS analysis. Type of series: ADME, microsomes.
The nature of series [10]: Drug metabolism in human liver microsome S9 fraction treated with N-Methyl-N,5-bis(3-methylphenyl)thiophene-2-carboxamide by LC-MS/MS analysis. Type of series: ADME. To be noted: microsomes.
Series [11] is described as follows: Drug metabolism in human liver microsome S9 fraction assessed as demethylation/hydroxylation metabolite formation by LC-MS/MS analysis. Type of series: ADME. To be noted: microsomes.

Chain of Estrogen receptor beta (Homo sapiens) (Q92731 whole entry): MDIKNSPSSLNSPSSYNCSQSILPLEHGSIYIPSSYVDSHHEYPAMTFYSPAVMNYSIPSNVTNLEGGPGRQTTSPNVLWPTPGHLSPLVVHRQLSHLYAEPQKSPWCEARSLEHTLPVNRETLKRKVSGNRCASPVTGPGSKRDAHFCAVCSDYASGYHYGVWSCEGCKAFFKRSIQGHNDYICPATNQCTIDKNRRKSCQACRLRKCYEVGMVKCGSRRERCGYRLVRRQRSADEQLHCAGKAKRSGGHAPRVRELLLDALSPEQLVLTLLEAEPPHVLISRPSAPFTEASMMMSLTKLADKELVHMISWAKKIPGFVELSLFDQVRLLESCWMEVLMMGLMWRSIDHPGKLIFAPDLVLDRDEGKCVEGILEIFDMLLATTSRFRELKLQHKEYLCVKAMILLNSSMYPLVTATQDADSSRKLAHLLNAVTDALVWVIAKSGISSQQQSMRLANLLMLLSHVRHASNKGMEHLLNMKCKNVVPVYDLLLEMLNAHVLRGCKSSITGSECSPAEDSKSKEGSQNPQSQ

Consider `Cc1cccc(-c2cnc(C(=O)N(C)c3cccc(C)c3)s2)c1`, for which the half-life (as a rule, the time needed for the level to fall by half in the phase considered) at 1 µM in [1] stood at 5 min. The IC50 (commonly the concentration needed to halve the response being measured) stood at 499 nM in series [2] and 25300 nM in [3]. Moreover, the inhibition (commonly the change of the read-out against control, counted positive when it falls) in series [4] is 9%; in series [5] it was 0%. In the series listed under Homo sapiens, the Ratio IC50 is 51.

On to `COc1cccc(N(C)C(=O)c2ccc(-c3cccc(C)c3)s2)c1`, for which the Drug metabolism result in [6], in [7] and in [8] was “metabolite_notdetected” throughout.

In [9], `COc1cccc(N(C)C(=O)c2ccc(-c3cccc(N(C)C)c3)s2)c1` came in with a half-life at 3 µM of 29 min.

In the case of `Cc1cccc(N(C)C(=O)c2ccc(-c3cccc(CO)c3)s2)c1`, the Drug metabolism entry in series [10] is recorded as “metabolite_notdetected”.

For `Cc1cccc(-c2ccc(C(=O)N(C)c3cccc(Cl)c3)s2)c1`, the figures for the IC50 in series [2] and in [3] were 327 nM and 9410 nM, respectively. Further, the inhibition in [4] is 16%; in series [5], 11%. The Ratio IC50 in the series listed under Homo sapiens came to 29.

`COc1cccc(N(C)C(=O)c2ccc(-c3cccc(OC)c3F)s2)c1` gave a half-life at 1 µM in [1] of 12 min.

As for `Cc1cccc(-c2ccc(C(=O)N(C)c3cccc(C)c3)s2)c1`, the values for the inhibition in series [4] and in [5] were 12% and 21%, respectively. Moreover, the Drug metabolism entry in [8] is recorded as “metabolite_notdetected”.

`Cc1cccc(-c2ccc(C(=O)N(C)c3cccc(C)c3)cc2)c1`: the inhibition amounted to 8% in [4] and 11% in series [5].

In turn, `Cc1ccc(-c2ccc(C(=O)N(C)c3ccccc3C)s2)cc1` came in with a half-life at 1 µM in series [1] of 22 min. The IC50 in series [2] turned out to be 225 nM; in series [3], 698 nM. The Ratio IC50 in the series listed under Homo sapiens amounted to 3.

Regarding `Cc1ccc(N(C)C(=O)c2ccc(-c3ccc(C)c(C)c3)s2)cc1`, the figures for the inhibition in [4] and in series [5] were 5% and 4%, respectively.

As to `COc1cccc(-c2ccc(C(=O)N(C)c3cccc(OC)c3)s2)c1`, the Drug metabolism entry in series [11] and in series [6] was “metabolite_notdetected” throughout.

As for `Cc1ccc(-c2ccc(C(=O)N(C)c3cccc(C)c3)s2)cc1`, the inhibition in [4] is 11%; in [5] it was 34%.

Regarding `COc1cc(-c2cccc(C)c2)sc1C(=O)N(C)c1cccc(C)c1`, the IC50 in series [2] stood at 127 nM; in [3], 16700 nM. Further, the Ratio IC50 in the series listed under Homo sapiens was found to be 132.
